Screening data: PubChem BioAssay, Johns Hopkins Ion Channel Center
A selection: hits, their analogues and other compounds. The true share with any hit is near 3.5%.
MrgX1 antag: blocks BAM8-22 activation of human MrgX1 receptor. B-score at 10 µM. Q96LB2. MRGX1-HEK293 calcium flux, Fluo-4, BAM8-22 antagonism; hits give low values. 310,000 compounds, 1.3% hits;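 active = calcium-response B-score plate-corrected more than 3 library SD below zero, starting fluorescence within 5 deviations, no agonist response on first addition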;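 also: peak minus trough fluorescence over baseline after final BAM8-22 challenge near maximal dose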
Target sequence (Q96LB2 whole entry, looked up): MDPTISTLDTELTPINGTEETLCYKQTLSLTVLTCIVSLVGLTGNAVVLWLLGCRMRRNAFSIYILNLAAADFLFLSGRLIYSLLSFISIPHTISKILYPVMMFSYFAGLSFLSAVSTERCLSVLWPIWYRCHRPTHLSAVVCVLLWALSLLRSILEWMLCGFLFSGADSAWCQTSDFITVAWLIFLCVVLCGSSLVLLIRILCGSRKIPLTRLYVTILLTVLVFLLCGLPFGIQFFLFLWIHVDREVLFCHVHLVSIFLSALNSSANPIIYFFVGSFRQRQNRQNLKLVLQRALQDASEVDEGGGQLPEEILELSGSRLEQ
MrgX1 agonist: human MrgX1 receptor agonism, primary screen. Q96LB2. MrgX1-HEK293 cells, Fluo-4 calcium fluorescence, agonist mode; hits give high values. B-score at 10 µM. 310,000 compounds, 0.44% hits. AID 588627;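 active = calcium response B-score plate-corrected fluorescence ratio at least 3 library SD, with starting fluorescence B-score inside 5 SD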
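Test system: Stable human MrgX1 HEK293 cell line | Schedule: Overnight plating before 1 h dye loading | Read-out basis: Baseline-normalised fluorescence change ratio, B-scored | Detection: Kinetic calcium dye fluorescence, Fluo-4 NW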
MrgX1 PAM: human MrgX1 positive allosteric modulation, primary screen; Q96LB2; MrgX1-HEK293, Fluo-4 calcium flux, FDSS; hits give high values; B-score at 10 µM; 310,000 compounds, 0.63% hits;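 active = plate-corrected calcium response at least 3 library SD above typical, normal starting fluorescence, not activating the receptor alone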;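 also: compound read alongside a low EC10 to EC30 dose of BAM8-22 agonist; peak minus trough fluorescence over baseline measured at the second addition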
RGS4 inh: human RGS4 inhibition | P49798 | HEK293 M3R/RGS4 inducible, Fluo-4 calcium flux; hits give high values; triggered by carbachol at its EC20 | B-score at 10 µM | 310,000 compounds, 0.45% hits;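 active = B-score, a plate-corrected calcium signal, over three deviations above library mean, with baseline fluorescence within five deviations of library mean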;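 also: RGS4 expression induced by doxycycline in cells with stable M3 receptor; B-score is computed from the integrated fluorescence ratio over baseline after carbachol; higher B-score means a larger calcium signal and so more RGS4 inhibition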
Target sequence (P49798 whole entry, looked up): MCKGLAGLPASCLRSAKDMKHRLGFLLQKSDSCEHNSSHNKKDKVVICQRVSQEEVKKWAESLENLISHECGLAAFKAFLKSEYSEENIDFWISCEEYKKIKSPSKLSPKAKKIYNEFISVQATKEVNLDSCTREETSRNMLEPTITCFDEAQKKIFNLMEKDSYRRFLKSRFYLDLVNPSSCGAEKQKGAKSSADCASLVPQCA
RGS4 pot: potentiators or activators of RGS4. B-score at 10 µM. HEK293 M3R/inducible RGS4, carbachol calcium flux Fluo4; hits give low values. 310,000 compounds, 0.92% hits;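 active = B-score of the integrated calcium signal more than 4 SD below the library mean, with starting fluorescence not abnormally high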;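 also: negative B-score means reduced calcium response which marks RGS4 activation or potentiation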
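System: HEK293 FlpIn-TREx cells, stable M3R, doxycycline-inducible RGS4. Timing: overnight RGS4 induction, 30 min dye load 37 °C, 20 min compound RT. Also added: carbachol, ECmax concentration. Measured by: Fluo4 fluorescence kinetic imaging of calcium. Evaluation: integrated calcium ratio converted to B score.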
RGS4 inh valid: RGS4 inhibitor validation. calcium response, % at 10 µM. shares compounds with RGS4 inh. HEK293 M3R/RGS4, carbachol calcium Fluo-4 fluorescence; carbachol added at its EC20; 0 = buffer wells, 100 = carbachol control. AID 492999. 1,700 compounds, 65% hits;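 active = duplicate-averaged calcium response above the buffer-only control mean plus 5 SD of those controls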;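 also: integrated fluorescence ratio F max minus min over baseline F0; higher response in RGS4-induced cells means RGS4 inhibition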
RGS4 uninduced: checks RGS4 inhibitor effects in non-induced HEK293 M3R cells. activity (percent), % at 10 µM. carbachol calcium Fluo-4; submaximal (EC20) carbachol stimulus; buffer wells 0%, carbachol control wells 100%. shares compounds with RGS4 inh. 1,900 compounds, 20% hits; call rule not given here;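 also: RGS4 induction absent so cells express M3R without RGS4; higher means more calcium signal and flags a non-specific hit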
RGS4 inh ctr2: second counter-screen for RGS4 inhibitors: non-induced cells without carbachol. shares compounds with RGS4 inh. HEK293 M3R/RGS4 non-induced, Fluo-4 calcium, no carbachol; normalised: buffer wells 0%, carbachol wells 100%. calcium response (agonist-mode artifact), % at 10 µM. 1,900 compounds, 22% hits. AID 493001;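 active = duplicate-averaged calcium rise in uninduced cells above buffer wells' mean plus 5 SD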
Large screens that a line does not name were inactive (follow-up assays come after a bar, where shown).

COC(=O)c1ccc(COc2ccc(/C=N/Nc3nc(C)cc(=O)[nH]3)cc2)cc1	none
CC(NC(=O)/C(C#N)=C/c1ccco1)c1ccccc1 (centres undefined)	none
CCCCc1nnc(NC(=O)CN2C(=O)NC3(CCCCC3)C2=O)s1	none
COc1ccc(-c2cnnn2-c2ccc(NC(=O)c3ccco3)cc2)cc1OC	RGS4 inh 4.68 | RGS4 inh valid 6.0% | RGS4 uninduced inactive | RGS4 inh ctr2 inactive
COc1cc(OC)c(N(C)C(=O)c2cc3c(s2)-c2ccccc2S(=O)(=O)C3)cc1Cl	RGS4 inh 17 | RGS4 inh valid 28% | RGS4 uninduced 50% | RGS4 inh ctr2 inactive
CCCCC1=CC2=C(c3ccco3)C(=O)C(C)(OC(=O)c3ccc(OC)cc3)C(=O)C2=CN1CCCN(CC)CC (centres undefined)	none | RGS4 inh valid inactive | RGS4 uninduced inactive | RGS4 inh ctr2 inactive
Cc1cccc(NC(=S)NNC(=O)c2csc3c2CCC(C)C3)c1 (centres undefined)	RGS4 inh 6.1 | RGS4 inh valid 16% | RGS4 uninduced inactive | RGS4 inh ctr2 inactive
CC(/C=N/NC(=O)c1n[nH]c2c1CCC2)=C\c1ccccc1	none | RGS4 inh valid inactive | RGS4 uninduced inactive | RGS4 inh ctr2 inactive
CC(C)CCCCCCNC(=S)Nc1ccc(S(=O)(=O)N2CCOCC2)cc1	none
O=C(/C=C/c1ccc(Cl)cc1)c1ccc([N+](=O)[O-])o1	RGS4 inh 7.93 | RGS4 inh valid 8.5% | RGS4 uninduced inactive | RGS4 inh ctr2 inactive
COc1cccc(CN2CCCN(S(=O)(=O)c3ccc(Br)cc3)CC2)c1	none
Nc1ccc(S(=O)(=O)NC2(C(F)(F)F)NC(=O)N(Cc3ccccc3)C2=O)cc1 (centres undefined)	none
CCN(CC)CCN(C(=O)c1ccc2c(c1)CCCC2)c1nc2ccc(C)cc2s1	none
COCCN(C(=O)CCC(=O)Nc1cc(C)on1)C(C(=O)NC1CCCC1)c1ccc(C(C)C)cc1 (centres undefined)	none
CCOC(=O)CCNC(=O)N1CCC(CCOc2ccccc2)(C(=O)OCC)CC1	none
Cc1cc(N=Cc2cc(Cl)ccc2O)no1	RGS4 inh 5.69 | RGS4 inh valid 7.0% | RGS4 uninduced 30.5% | RGS4 inh ctr2 inactive
Cc1ccc(-c2cc(C(=O)N/N=C/c3c[nH]c4ccccc34)[nH]n2)cc1	none (no result: MrgX1 antag, MrgX1 agonist, MrgX1 PAM) | RGS4 inh valid inactive | RGS4 uninduced inactive | RGS4 inh ctr2 inactive
COc1ccc([N+](=O)[O-])cc1/C=N/Nc1nc(N2CCCCC2)nc(N2CCCCC2)n1	RGS4 inh 4.77 | RGS4 inh valid 10.5% | RGS4 uninduced inactive | RGS4 inh ctr2 inactive
COCCNC(=S)N/N=C(\C)c1ccccc1OC	RGS4 inh 5.7 | RGS4 inh valid 40% | RGS4 uninduced inactive | RGS4 inh ctr2 inactive
NNc1nc(Nc2ccc([N+](=O)[O-])cc2)nc(N2CCCCCC2)n1	RGS4 inh 5.65 | RGS4 inh valid inactive | RGS4 uninduced inactive | RGS4 inh ctr2 inactive
NC(=O)c1cc2c(s1)-c1cc(Cl)ccc1SC2	RGS4 inh 5.86 | RGS4 inh valid 18.0% | RGS4 uninduced inactive | RGS4 inh ctr2 inactive
O=C(OCCCOC(=O)c1ccc([N+](=O)[O-])o1)c1ccc([N+](=O)[O-])o1	none
Cc1nc2ccccc2n1CCOc1ccccc1	none
N#Cc1cc(-c2ccccc2)nnc1Sc1ccc(F)cc1	none
CN(CCCNC(=O)Cn1c(=O)c2cccn2c2ccccc21)Cc1ccccc1	RGS4 inh 23 | RGS4 inh valid inactive | RGS4 uninduced inactive | RGS4 inh ctr2 inactive
O=C(/C(=N\O)n1cncn1)c1ccc(Cl)cc1Cl	none
